OX1R antag-1: antagonists of human orexin 1 receptor (OX1R); Orexin/Hypocretin receptor type 1 (Homo sapiens), O43613; OX1R-expressing cells, FRET antagonist read-out; inhibition, % at 6.6 µM; 330,000 tested, 1.8% active; in the data active = inhibition mostly above about 38%, no sharp cut-off; inactive = mostly below about 40%;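 note: 0% = agonist challenge alone and 100% = reference antagonist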
GPR7 antag: GPR7 receptor antagonists, primary screen, cell-based, fluorescence, single concentration | Neuropeptides B/W receptor type 1 (Homo sapiens), P48145 | GPR7-expressing cells, fluorescence antagonist assay | inhibition, % at 4.4 µM | 290,000 tested, 1.1% active | AID 1861, 2009; in the data active = inhibition above about 16%, passing the limit was not always enough;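 note: cells stimulated with the agonist NPW; 0% = agonist with vehicle and 100% = vehicle without agonist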
Target sequence (P48145 whole entry, looked up): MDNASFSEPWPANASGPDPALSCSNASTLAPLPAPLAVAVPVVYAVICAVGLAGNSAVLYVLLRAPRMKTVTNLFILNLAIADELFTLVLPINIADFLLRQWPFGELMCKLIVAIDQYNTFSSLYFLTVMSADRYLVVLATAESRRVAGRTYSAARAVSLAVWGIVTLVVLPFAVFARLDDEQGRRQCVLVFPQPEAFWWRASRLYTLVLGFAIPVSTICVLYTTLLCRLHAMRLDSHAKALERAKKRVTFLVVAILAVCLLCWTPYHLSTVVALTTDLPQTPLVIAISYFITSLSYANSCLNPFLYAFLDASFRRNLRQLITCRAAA
CHO parental Ca: ATP-evoked calcium signal inhibitors, parental CHO, primary screen, counter-screen for OX1R antagonist project, cell-based, fluorescence, Fluo-8 calcium dye. parental CHO-K1, ATP-induced calcium, Fluo-8 fluorescence. inhibition, % at 5.6 µM. 330,000 tested, 0.63% active;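 active = inhibition above that plate's mean sample inhibition plus 3 SD, cut at about 26% in these data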;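 note: 0% = ATP-challenged DMSO wells and 100% = DMSO wells without ATP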
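Assay system – parental CHO cells · Reagent – ATP stimulus · Detection – intracellular calcium via Fluo-8 no-wash fluorescent dye · Evaluation – percent inhibition of ATP-evoked calcium rise, normalized to controls · Controls – ATP wells versus no-ATP DMSO wells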
OX1R antag-2: OX1R (HCRTR1) antagonists, primary screen, fluorescence, CHO/OX1R cells, Fluo-8 calcium, orexin A; Orexin/Hypocretin receptor type 1 (Homo sapiens), O43613; Fluo-8 calcium fluorescence; inhibition, % at 5 µM; 330,000 tested, 0.43% active;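 active = inhibition above its plate's threshold, mean inhibition of all tested compounds on the plate plus 3 SD, cut at about 37% in these data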;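 note: 0% = orexin A challenge wells and 100% = SB-334867-A antagonist wells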
GalR3 antagonist: GalR3 antagonists in HEK293 cells, primary screen, cell-based, fluorescence readout; 360,000 tested, 0.44% active; inhibition, % at 3 µM; Galanin receptor type 3 (Homo sapiens), O60755; HEK293 GalR3-CNG cAMP membrane potential fluorescence; galR3 body fused to GalR1 C-terminus;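 active = inhibition above the screen-wide average plus 3 SD, cut at about 13% in these data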;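 note: forskolin and galanin both at EC90 stimulate the cells; cAMP rise reported by CNG channel membrane potential dye signal; 0% = forskolin plus galanin with DMSO and 100% = forskolin alone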
Target sequence (O60755 1-299 limits assumed): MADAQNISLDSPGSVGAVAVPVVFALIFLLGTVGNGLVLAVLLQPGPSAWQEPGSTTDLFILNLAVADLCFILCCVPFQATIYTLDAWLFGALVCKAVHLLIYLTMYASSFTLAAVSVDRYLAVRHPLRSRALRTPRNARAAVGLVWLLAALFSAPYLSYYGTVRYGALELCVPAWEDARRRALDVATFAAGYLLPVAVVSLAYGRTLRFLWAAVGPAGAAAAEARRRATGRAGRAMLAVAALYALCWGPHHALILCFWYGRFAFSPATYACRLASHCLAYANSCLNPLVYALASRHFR
OX1R HTRF confirm: OX1R (HCRTR1) antagonists, confirmation, cell-based, HTRF; shares compounds with OX1R antag-1; OX1R-expressing cells, HTRF antagonist assay; inhibition, % at 6.6 µM; 1,800 tested, 49% active; in the data active = inhibition above about 55%;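 note: CHO cells expressing OX1R stimulated with orexin A at about EC80; 0% = agonist challenge alone and 100% = reference antagonist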
CHO-K1 HTRF: signal inhibition in parental CHO-K1 cells, counter-screen for OX1R antagonist project, cell-based, HTRF; shares compounds with OX1R antag-1; HTRF counterscreen; inhibition, % at 6.6 µM; 1,800 tested, 48% active; AID 493232, 2011; in the data active = inhibition above about 17%;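 note: 0% = agonist challenge with vehicle and 100% = vehicle alone without agonist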
* marks the source's active call; other numbers are inactive results; . = no result shown. Compounds with a hit are over-represented: about 3.1% of the library has one in this group of screens.

SMILES	OX1R antag-1	GPR7 antag	CHO parental Ca	OX1R antag-2	GalR3 antagonist	OX1R HTRF confirm	CHO-K1 HTRF
O=[N+]([O-])c1ccc2nnn(O)c2c1	90.9*	-7.0	-7.8	-13.2	-1.2	30.9	46.4*
COc1cc(/C=C/c2nc(N)nc(-c3ccccc3O)n2)cc(OC)c1OC	16.0	-4.0	-15.8	-35.2	1.0	.	.
COc1cc(OC)cc(C(=O)Nc2cccc3cccnc23)c1	80.7*	4.7	-12.2	-2.8	-6.8	75.2*	6.5
C[C@@H]1CC2=C(C(=O)OC(C)(C)O2)[C@H](c2ccc(Cl)cc2)O1	.	.	.	.	-7.9	.	.
CCOc1ccc(N(CC(=O)N/N=C/c2cc([N+](=O)[O-])ccc2Cl)S(C)(=O)=O)cc1	81.2*	1.9	0.2	13.3	0.5	21.9	6.8
COc1ccc(C(=O)Nc2cc(OC)cc3cccnc23)cc1	98.5*	8.1	-18.5	26.1	-7.9	86.0*	21.6*
O=C(O)c1cccc2c1C(=O)c1cccc3snc-2c13	88.1*	-14.6	-11.1	-5.3	4.1	54.8*	78.3*
CC(=O)Nc1ccc(Nc2cc(N3CCOCC3)c3nonc3c2[N+](=O)[O-])cc1	31.7	2.9	-9.1	-8.6	-5.8	.	.
S=c1cn[nH]c2ccccc12	.	.	.	.	-4.7	.	.
COc1ccc(CNC[C@H]2O[C@@H](n3ccc(=O)[nH]c3=O)[C@H](O)[C@@H]2O)cc1OC	.	.	.	.	-3.0	.	.
COc1cc([C@@H]2CC=C(C(=O)O)[C@H](c3ccccc3F)N2S(=O)(=O)c2ccc(C)cc2)cc(OC)c1OC	12.8	.	-16.5	0.3	-5.8	.	.
O=C(CN1C(=O)c2cccc3cccc(c23)C1=O)N1CCOCC1	104.3*	-4.8	-7.7	-17.2	-2.8	47.1	86.9*
COC(=O)Cn1c(=N)n(CCN2CCCCC2)c2ccccc21	96.0*	-3.1	-4.0	-7.4	-1.6	13.6	-11.7
COc1cccc(/C=C/c2ccc3cccc(O)c3n2)c1OC	9.3	2.2	15.5	-14.4	-8.7	.	.
CC(C)OC(=O)N(C)C[C@H]1OCc2cn(nn2)CCCC(=O)N([C@H](C)CO)C[C@@H]1C	.	.	.	.	-2.5	.	.
O=C(CN1C(=O)S/C(=C/c2ccc(N3CCOCC3)cc2)C1=O)N1CCOCC1	85.2*	-10.8	-3.3	6.5	-1.2	41.4	47.2*
O=c1ccnc(Sc2ncccc2[N+](=O)[O-])[nH]1	92.1*	-12.6	-1.1	-29.5	-1.6	48.5	47.2*
CCN=C1NC(CCc2ccccc2)C(C(=O)OC)=C(C)N1Cc1ccc(C(F)(F)F)cc1 (stereo unspecified)	.	.	.	.	-5.5	.	.
O=C(COC(=O)c1ccc(O)cc1)NC(=O)NCc1ccccc1	1.3	.	-10.7	-0.1	-7.9	.	.
Cc1cc(C)n(CC(=O)N/N=C/c2cccs2)n1	3.4	-6.4	1.2	-16.4	-0.6	.	.
CC(C)CNC(=O)c1ccc(Cl)c(NC(=O)COc2ccccc2)c1	18.4	-6.7	-21.0	-36.0	.	.	.
COc1ccc(NCc2nnc(SCC(=O)Nc3ccc(OC)cc3)n2C)cc1	25.9	-10.2	0.6	-15.6	-5.2	.	.
COc1ccc(/C=N\NC(=O)c2ccccc2OC)cc1COc1ccccc1C	23.4	-17.1	-20.6	-13.3	2.0	.	.
CCOc1ccc2c(c1)S/C(=C\c1cccs1)C(=O)N2	80.7*	-10.6	-12.7	8.0	1.5	71.8*	4.6
COC(=O)c1ccccc1NC(=O)CN1CCCCCC1	17.1	-9.4	-10.8	-20.5	-5.2	.	.
SMILES	OX1R antag-1	GPR7 antag	CHO parental Ca	OX1R antag-2	GalR3 antagonist	OX1R HTRF confirm	CHO-K1 HTRF
O=C(NCc1ccccc1)[C@H]1CCCN1C(=O)[C@H]1CCCN1C(=O)c1cccc(Cl)c1	.	.	.	.	-2.4	.	.
O=C(N/N=C/c1cc(Cl)c(O)c(Cl)c1)c1cc2c(ccc3ccccc32)o1	92.2*	-21.6	14.4	9.1	-3.1	54.2	14.1
Cc1cccc(-n2nnc(C(=O)Nc3ccc(F)cc3)c2N)c1	25.1	7.7	0.8	-14.6	0.7	.	.
O=C(CNC(=O)c1cccs1)NCC(=O)OCC(=O)c1ccc([N+](=O)[O-])cc1	103.1*	-13.9	-4.8	-2.6	-6.0	35.7	43.5*
O=C1c2c([N+](=O)[O-])cc([N+](=O)[O-])cc2S(=O)N1Cc1ccccc1 (stereo unspecified)	104.8*	-16.9	-6.7	-21.8	3.3	40.2	86.3*
CN1CCN(c2ccc(NC(=O)COc3ccccc3[N+](=O)[O-])cc2)CC1	58.2	-17.6	-21.8	-21.1	0.1	.	.
COC(=O)[C@]12C[C@H](CC(=O)NCc3ccc(OC)c(OC)c3)C(=O)N(CCc3ccc(OC)c(OC)c3)C1=C[C@H](C(C)(C)C)O[C@@H]2C	.	.	.	.	-2.1	.	.
CCSc1c(C(=O)NC)ccc2c1C(=O)c1ccccc1C2=O	91.3*	4.0	-4.3	-14.2	-4.3	57.9*	92.2*
NS(=O)(=O)c1ccc(NN=C2CCN(Cc3ccccc3)CC2)c([N+](=O)[O-])c1	82.7*	-11.0	-2.7	8.0	-4.0	19.0	7.3
CCN(CC)C(=O)CSc1nnc2nnc3cc(Cl)ccc3n12	108.4*	-0.2	-16.3	-27.3	0.6	70.4*	126.3*
COc1c(C)cc(C(=O)C2CCCN(C(=O)c3cccc(F)c3)C2)cc1C (stereo unspecified)	105.7*	-16.9	-3.1	8.7	-4.0	87.7*	-0.4
CC1Oc2ccccc2N(CC(=O)NC2CCCC2)C1=O (stereo unspecified)	9.9	-1.5	-14.8	-15.1	-3.5	.	.
Cc1ccc(CN2CCC(CNC(=O)C3CCCN(c4ncnc5c4nc4n5CCCCC4)C3)CC2)cc1 (stereo unspecified)	10.2	-5.3	-29.7	-37.9	-1.5	.	.
COC(=O)C1=C(C)N(Cc2ccccc2C(F)(F)F)C(=NCc2ccccc2)NC1c1cccc(C(F)(F)F)c1 (stereo unspecified)	.	.	.	.	-7.5	.	.
CC(NS(=O)(=O)c1ccc([N+](=O)[O-])cc1)C(=O)NN (stereo unspecified)	84.8*	-6.7	-6.5	-14.4	-7.3	28.3	48.2*
Cc1ccc(NC(=O)/C=C/c2cccc(C(F)(F)F)c2)cc1	13.2	-2.9	-5.8	-21.5	-2.5	.	.
CC(C)(C)C1(O)CC(C(F)(F)F)=NN1C(=O)CCc1ccccc1 (stereo unspecified)	7.3	-1.5	-20.2	-33.4	-2.9	.	.
COc1ccc2nc3sc(C(=O)NCCCN4CCc5ccccc5C4)cc3cc2c1	79.6*	-6.8	-20.0	-18.0	1.3	28.9	20.2*
CCOc1ccc(OCC(=O)c2c(O)c3ccccc3oc2=O)cc1	79.4*	6.4	4.5	-7.7	-1.3	16.3	-11.3
